Test results as given in ChEMBL document CHEMBL1134760, “Evaluation of amino acid-based linkers in potent macrocyclic inhibitors of farnesyl-protein transferase” (Bioorg Med Chem Lett, 2001).

What was measured:
[1] = target: Protein farnesyltransferase (Rattus norvegicus, UniProt Q02293+Q04631); assay: In vitro ability to displace radiolabeled FTI from farnesyltransferase in cultured Ha-ras transformed RAT1 cells; format: cell-based
In short: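 Competitive binding in v-Ha-ras transformed RAT1 cells seeded at 200,000 cells/well and cultured 16 h. [125I]-labelled FTI radiotracer diluted to 1 nM in culture medium with test FTI is added to the monolayers. Incubation 4 h at 37 °C, PBS rinse, trypsinization, gamma counting. Nonspecific binding is taken with 1000-fold excess unlabeled FTI.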

[2] = target: Geranylgeranyl transferase type I (Homo sapiens, UniProt P49354+P53609); assay: In vitro inhibitory activity to reduce the human geranylgeranyl transferase type I (GGPTase-1)-catalyzed incorporation of 3H GGPP (100 nM) into K-Ras-derived peptide; format: functional
[3] = target: Protein farnesyltransferase (Homo sapiens, UniProt P49354+P49356); assay: In vitro inhibitory activity to reduce the human farnesyltransferase catalyzed incorporation of [3H]FPP into recombinant Ras-CVIM; format: functional
In short: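 Human FPTase, [3H]FPP incorporated into recombinant Ras-CVIM. Enzyme at 1 nM, or 10 pM for some compounds.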

[4] = rat
[5] = Clearance by iv administration in dogs at a dose of 1 mg/kg; conditions: dog, in vivo

Structure (SMILES): C[C@@H]1C(=O)Nc2cccc3ccc(cc23)Oc2cc(ccc2C#N)Cn2cncc2CN1Cc1ccccc1
- IC50 [1]: 0.24 µM
- IC50 [2]: > 20 µM
- IC50 [3]: 0.018 µM

Structure (SMILES): N#Cc1ccc2cc1Oc1ccc3cccc(c3c1)NC(=O)[C@@H](Cc1ccccc1)N(Cc1ccccc1)Cc1cncn1C2
- IC50 [1]: 0.574 µM
- IC50 [2]: > 20 µM
- IC50 [3]: 0.05 µM

Structure (SMILES): CN1Cc2cncn2Cc2ccc(C#N)c(c2)Oc2ccc3cccc(c3c2)NC(=O)[C@H]1Cc1ccccc1
- IC50 [1]: 0.184 µM
- IC50 [2]: 0.35 µM
- IC50 [3]: 0.0027 µM

Structure (SMILES): C[C@@H]1C(=O)Nc2cccc3ccc(cc23)Oc2cc(ccc2C#N)Cn2cncc2CN1C
- IC50 [1]: > 0.1 µM
- IC50 [2]: 1.22 µM
- IC50 [3]: 0.007 µM

Structure (SMILES): C[C@H]1NCc2cncn2Cc2ccc(C#N)c(c2)Oc2ccc3cccc(c3c2)N(C)C1=O
- IC50 [1]: 0.017 µM
- IC50 [2]: 3.16 µM
- IC50 [3]: 0.016 µM

Structure (SMILES): C[C@@H]1C(=O)N(C)c2cccc3ccc(cc23)Oc2cc(ccc2C#N)Cn2cncc2CN1C
- IC50 [1]: 0.015 µM
- IC50 [2]: 6.76 µM

Structure (SMILES): N#Cc1ccc2cc1Oc1ccc3cccc(c3c1)C(=O)NCCNCc1cncn1C2
- IC50 [1]: 0.0071 µM
- IC50 [2]: 0.077 µM
- IC50 [3]: 0.0045 µM

Structure (SMILES): CC[C@H]1NCc2cncn2Cc2ccc(C#N)c(c2)Oc2ccc3cccc(c3c2)NC1=O
- IC50 [1]: 0.41 µM
- IC50 [2]: 0.469 µM
- IC50 [3]: 0.0012 µM

Structure (SMILES): N#Cc1ccc2cc1Oc1ccc3cccc(c3c1)NC(=O)CNC(=O)Cc1cncn1C2
- IC50 [1]: 0.067 µM
- IC50 [2]: 0.15 µM
- IC50 [3]: 0.0038 µM

Structure (SMILES): CN1CC(=O)Nc2cccc3ccc(cc23)Oc2cc(ccc2C#N)Cn2cncc2C1
- IC50 [1]: 0.196 µM
- IC50 [2]: 2.07 µM
- IC50 [3]: 0.0057 µM

Structure (SMILES): N#Cc1ccc2cc1Oc1ccc3cccc(c3c1)NC(=O)[C@@H](Cc1ccccc1)NC(=O)Cc1cncn1C2
- IC50 [1]: 0.31 µM
- IC50 [2]: 0.029 µM
- IC50 [3]: 0.0035 µM

Structure (SMILES): N#Cc1ccc2cc1Oc1ccc3cccc(c3c1)NC(=O)[C@@H](Cc1ccccc1)NCc1cncn1C2
- IC50 [1]: 0.017 µM
- IC50 [2]: 0.066 µM
- IC50 [3]: 0.00047 µM

Structure (SMILES): N#Cc1ccc2cc1Oc1ccc3cccc(c3c1)C(=O)NCCCNCc1cncn1C2
- IC50 [1]: 0.099 µM
- IC50 [2]: 0.89 µM
- IC50 [3]: 0.0023 µM

Structure (SMILES): C[C@@H]1NCc2cncn2Cc2ccc(C#N)c(c2)Oc2ccc3cccc(c3c2)NC1=O
- IC50 [1]: 0.248 µM
- IC50 [2]: 4.82 µM
- IC50 [3]: 0.011 µM

Structure (SMILES): N#Cc1ccc2cc1Oc1ccc3cccc(c3c1)C(=O)NCCNC(=O)Cc1cncn1C2
- IC50 [1]: 0.409 µM
- IC50 [2]: 0.25 µM
- IC50 [3]: 0.0025 µM

Structure (SMILES): N#Cc1ccc2cc1Oc1ccc3cccc(c3c1)N1CCN(CC1=O)Cc1cncn1C2
- half-life [4]: 1 h
- clearance [5]: 0.306 L/h/kg

Structure (SMILES): CN1CC(=O)N(C)c2cccc3ccc(cc23)Oc2cc(ccc2C#N)Cn2cncc2C1
- IC50 [1]: 0.013 µM
- IC50 [2]: 12.8 µM
- IC50 [3]: 0.0084 µM

Structure (SMILES): N#Cc1ccc2cc1Oc1ccc3cccc(c3c1)NC(=O)CN(Cc1ccccc1)Cc1cncn1C2
- IC50 [1]: 0.0296 µM
- IC50 [2]: > 20 µM
- IC50 [3]: 0.0026 µM

Structure (SMILES): N#Cc1ccc2cc1Oc1ccc3cccc(c3c1)NC(=O)[C@@H](Cc1cccnc1)NCc1cncn1C2
- IC50 [1]: 1.31 µM
- IC50 [2]: 0.147 µM
- IC50 [3]: 0.0018 µM

Structure (SMILES): N#Cc1ccc2cc1Oc1ccc3cccc(c3c1)NC(=O)CNCc1cncn1C2
- IC50 [1]: 0.037 µM
- IC50 [2]: 0.675 µM
- IC50 [3]: 0.0043 µM

Structure (SMILES): N#Cc1ccc2cc1Oc1ccc3cccc(c3c1)NC(=O)[C@@H](Cc1cccs1)NCc1cncn1C2
- IC50 [1]: 0.043 µM
- IC50 [2]: 0.072 µM
- IC50 [3]: 0.0021 µM

Structure (SMILES): C[C@H]1NC(=O)Cc2cncn2Cc2ccc(C#N)c(c2)Oc2ccc3cccc(c3c2)NC1=O
- IC50 [1]: 0.258 µM
- IC50 [2]: 0.05 µM
- IC50 [3]: 0.0033 µM

Structure (SMILES): CN1C(=O)CNCc2cncn2Cc2ccc(C#N)c(c2)Oc2ccc3cccc1c3c2
- IC50 [1]: 0.055 µM
- IC50 [2]: 6.72 µM
- IC50 [3]: 0.015 µM

Structure (SMILES): CN1C(=O)CNC(=O)Cc2cncn2Cc2ccc(C#N)c(c2)Oc2ccc3cccc1c3c2
- IC50 [1]: 0.065 µM
- IC50 [2]: 1.09 µM
- IC50 [3]: 0.0066 µM

Structure (SMILES): C[C@H]1NCc2cncn2Cc2ccc(C#N)c(c2)Oc2ccc3cccc(c3c2)NC1=O
- IC50 [1]: 0.023 µM
- IC50 [2]: 0.313 µM
- IC50 [3]: 0.0013 µM
